Runt-CBFb FRET = inhibitors of human RUNX1 Runt domain binding to CBFb; inhibition, % at 20 µM; Cerulean-Runt/Venus-CBFb FRET ratio 530/480, 1 h; Q01196+Q13951; hit rate 0.46% among 220,000;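 active means inhibition over about 50% at 20 µM in the single-dose screen, limit read from the data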
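Reagent – Venus-CBFb binding partner, 100 nM · Assay system – Cerulean-tagged RUNX1 Runt domain (FRET donor) fusion protein · Input – 100 nM per protein · Incubation – two 1 h room-temperature incubations shielded from light · Measured by – FRET fluorescence · Medium – Tris buffer pH 7.5 with salts and BSA · Benchmarks – unlabeled CBFb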
MEX-5 binding = C. elegans MEX-5 TCR-2 RNA binding activity. Q9XUB2. MEX-5/FITC-TCR2 RNA binding, fluorescence polarization; stronger effect = lower value. activity score (negative = inhibition of binding), % at 10 µM. hit rate 0.38% among 300,000;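 active means inhibition past about -25% in most replicates, and total fluorescence under double the plate's negative control median, limit read from the data; inconclusive means replicates evenly split on the limit, or fluorescence at least double controls; inactive means too little inhibition in most replicates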
proKLK7 act = activates the human kallikrein-7 zymogen; P49862; purified proKLK7, EDANS-DABCYL substrate fluorescence; 100% is mature enzyme control, 0% vehicle; activation, % at 7 µM; hit rate 0.9% among 370,000; AID 652039;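 active means activation above the mean of all tested compounds plus 3 SD, computed per campaign excluding outliers beyond control limits, cut at about 13% in these data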
Target sequence (P49862 whole entry, looked up): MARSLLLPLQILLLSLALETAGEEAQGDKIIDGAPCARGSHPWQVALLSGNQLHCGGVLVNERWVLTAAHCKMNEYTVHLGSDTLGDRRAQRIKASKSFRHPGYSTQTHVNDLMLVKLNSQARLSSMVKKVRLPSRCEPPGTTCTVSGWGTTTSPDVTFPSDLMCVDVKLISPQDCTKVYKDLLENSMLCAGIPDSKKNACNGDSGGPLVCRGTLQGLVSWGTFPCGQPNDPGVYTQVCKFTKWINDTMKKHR
Runt-SMMHC FRET = Runt domain-CBFb-SMMHC interaction inhibition; Cerulean-Runt/Venus-CBFb-SMMHC FRET ratio 530/480, 1 h; hit rate 0.74% among 220,000; Q01196+Q13951; AID 1434; inhibition, % at 20 µM;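 active means mean inhibition across duplicate retests at 20 µM reaching about 50%, limit read from the data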;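 further: inhibitors lower the FRET ratio by blocking Runt binding to CBFb-SMMHC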
RanGTP-Imp inh = inhibitors of RanGTP-importin-beta interaction, primary screen, biochemical, FRET, CFP-Ran, YFP-importin-beta, homogeneous; cell-free CFP-Ran/YFP-importin-beta FRET ratio; inhibition, % (no concentration beside the values); hit rate 1.1% among 300,000; AID 2216;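 active means more than half of the replicate wells show a fall in the fluorescence ratio signal beyond about 16%, limit read from the data, passing the limit was not always enough; inconclusive means exactly half of the replicate wells pass the set limit; inactive means fewer than half of replicates pass the limit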
KLK7 act conf = confirmation of human kallikrein-7 zymogen activators. purified proKLK7, EDANS-DABCYL substrate fluorescence; scaled: vehicle 0, mature enzyme 100. shares compounds with proKLK7 act. hit rate 68% among 3,200. activation, % at 7 µM;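 active means activation, as change over the incubation, above the mean of all tested compounds plus 3 SD, cut at about 13% in these data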
EDANS-DABCYL int = optically interferes with EDANS-DABCYL signal, flagging KLK7 hits; shares compounds with proKLK7 act; EDANS-DABCYL substrate fluorescence interference, no enzyme, 4 h; solvent 0%, active enzyme control 100%; activation, % at 7 µM; hit rate 80% among 3,200;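 active means activation above the all-compound mean plus 3 SD, ignoring values outside control-based bounds, cut at about 4.8% in these data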;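 further: value is the 4 h activation minus the activation read at time zero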
K7 EDANS ctr = EDANS fluorescence interference in dose response, no enzyme; shares compounds with proKLK7 act; EDANS-DABCYL peptide fluorescence interference; hit rate 20% among 250; EC50, µM;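 active means compounds that raise the fluorescence signal in this interference counterscreen, with EC50 at or below 10 µM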;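 further: intact quenched peptide substrate alone read at 355 nm excitation and 520 nm emission; signal is fluorescence gain from T0 to T4 after four hours at room temperature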
Hits are given with their value; . = inactive; ? = inconclusive; / = no result given. Only some compounds are listed: those with a hit (about 2.1% of all), similar ones and a draw of the others.

SMILES	Runt-CBFb FRET	MEX-5 binding	proKLK7 act	Runt-SMMHC FRET	RanGTP-Imp inh	KLK7 act conf	EDANS-DABCYL int	others
O=C(COC(=O)c1cc(Cl)ccc1O)NCC1CCCO1 (centres undefined)	/	.	46	/	.	80	83
Cc1cc(C)c(CN2CCN(C(=O)CC[C@H]3O[C@@H](n4cnc5c(NC(=O)c6ccccc6)ncnc54)[C@H](O)[C@@H]3O)CC2)c(C)c1	/	/	.	/	/	/	/
CN(C)C=Nc1ccc2nn(-c3ccccc3)nc2c1	.	.	19	.	.	66	69
CC(=O)NC1CCCCN(Cc2cccc(F)c2)C1=O (centres undefined)	/	/	.	/	/	/	/
COC(=O)Cc1cc(=O)oc2cc(O)ccc12	80	.	50	92	69	75	69
COC(=O)c1ccc(COC(=O)CSCC(=O)Nc2ccc(C)cc2C)cc1	/	/	.	/	/	/	/
COC(=O)c1c(C)oc2ccc(N(C(C)=O)S(=O)(=O)c3ccccc3)cc12	/	.	.	/	.	/	/
Cc1c(OCC(=O)NCc2cccnc2)ccc2c3c(c(=O)oc12)CCC3	/	.	.	/	.	/	/
Cc1ccc(NC(=O)CSCC(=O)OCc2cc(=O)oc3cc(O)ccc23)c(C)c1	/	.	468	/	.	288	306
Cc1ccc(C)c(S(=O)(=O)N2CCN(C(=O)[C@H](Cc3ccccc3)NC(=O)c3ccco3)CC2)c1	/	/	.	/	/	/	/
N#CC(C#N)=Cc1c[nH]c(=O)c(C#N)c1Nc1ccccc1	/	.	62	/	67	63	62
O=S1(=O)CCN(C2CCCCCCC2)CC1	/	/	.	/	/	/	/
CCOCCOC(=O)C1=C(C)NC2=C(C(=O)CC(c3cccs3)C2)C1c1ccsc1 (centres undefined)	.	.	90	.	.	.	.
O=C(OCC(=O)N1CCCC1=O)c1cc(Cl)ccc1O	/	.	32	/	/	32	32
O=c1[nH]c(-c2ccccc2)c(-c2ccccc2)o1	/	.	.	/	.	/	/
Cc1ccc(C)c(NC(=S)NCCCN2CCOCC2)c1	.	.	.	.	.	/	/
CC(=O)N1CCc2c(sc(NC(=O)Cc3ccc(F)cc3)c2C(N)=O)C1	/	.	.	/	.	/	/
CC(C)(C)c1ccc(CN2N=Nc3ccccc3S2(=O)=O)cc1	.	.	21	.	.	.	.
